Measurements taken from ChEMBL document CHEMBL1128220, “Syntheses and antimalarial activities of N-substituted 11-azaartemisinins” (J Med Chem, 1995).

Experiments:
Mus musculus [1] = assay: Number of mice alive 60 days after infection at the dose of 64 mg/kg/day among the 7 mice tested; assay type: functional
In short: (§1)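 Mice infected with Plasmodium berghei were dosed in mg/kg/day, from 0 for untreated controls up to 256. Deaths were logged by the day postinfection on which they occurred. Surviving mice were counted 60 days after infection. Treated groups held 5 or 7 mice.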

Mus musculus [2] = assay: In vivo study of compound in mice was determined by no. of dead mice after 9 days post infection at the dose of 4 mg/kg/day; assay type: ADME, organism-based; settings: 216 h; in short: as §1
Mus musculus [3] = assay: Number of mice alive 60 days after infection at the dose of 256 mg/kg/day among the 7 mice tested; assay type: functional; in short: as §1
Mus musculus [4] = assay: In vivo study of compound in mice was determined by no. of dead mice after 16 days post infection at the dose of 4 mg/kg/day; assay type: ADME, organism-based; settings: 384 h; in short: as §1
Mus musculus [5] = assay: In vivo study of compound in mice was determined by no. of dead mice after 11 days post infection at the dose of 4 mg/kg/day; assay type: ADME, organism-based; settings: 264 h; in short: as §1
Mus musculus [6] = assay: In vivo study of compound in mice was determined by no. of dead mice after 8 days post infection at the dose of 4 mg/kg/day; assay type: ADME, organism-based; settings: 192 h; in short: as §1
Mus musculus [7] = assay: In vivo study of compound in mice was determined by no. of dead mice after 18 days post infection at the dose of 4 mg/kg/day; assay type: ADME, organism-based; settings: 432 h; in short: as §1
Mus musculus [8] = assay: Number of mice alive 60 days after infection at the dose of 16 mg/kg/day among the 7 mice tested; assay type: functional; in short: as §1
Mus musculus [9] = assay: Number of mice alive 60 days after infection at the dose of 4 mg/kg/day among the 7 mice tested; assay type: functional; in short: as §1
Mus musculus [10] = assay: In vivo study of compound in mice was determined by no. of dead mice after 12 days post infection at the dose of 4 mg/kg/day; assay type: ADME, organism-based; settings: 288 h; in short: as §1
Mus musculus [11] = assay: In vivo study of compound in mice was determined by no. of dead mice after 18 days post infection at the dose of 16 mg/kg/day; assay type: ADME, organism-based; settings: 432 h; in short: as §1
Plasmodium falciparum = assay: In vitro antimalarial activity for chloroquine-resistant Plasmodium falciparum FCR3 relative to artemisinin; assay type: functional
Mus musculus [12] = assay: Number of mice alive 60 days after infection at the dose of 8 mg/kg/day among the 7 mice tested; assay type: functional; in short: as §1
Mus musculus [13] = assay: In vivo study of Plasmodium berghei in mice (Mus musculus) was determined by number of dead mice (Mus musculus) after 27 days post infection at the dose of 32 mg/kg/day; assay type: ADME, organism-based; settings: 648 h; in short: as §1
Mus musculus [14] = assay: In vivo study of control in mice was determined by no. of dead mice after 9 days post infection at the dose of 0 mg/kg/day; assay type: ADME, organism-based; settings: 216 h; in short: as §1
Mus musculus [15] = assay: In vivo study of control in mice was determined by no. of dead mice after 8 days post infection at the dose of 0 mg/kg/day; assay type: ADME, organism-based; settings: 192 h; in short: as §1
Mus musculus [16] = assay: Number of mice alive 60 days after infection at the dose of 128 mg/kg/day among the 7 mice tested; assay type: functional; in short: as §1
Mus musculus [17] = assay: In vivo study of Plasmodium berghei in mice (Mus musculus) was determined by number of dead mice (Mus musculus) after 20 days post infection at the dose of 32 mg/kg/day; assay type: ADME, organism-based; settings: 480 h; in short: as §1
Mus musculus [18] = assay: In vivo study of control in mice was determined by no. of dead mice after 7 days post infection at the dose of 0 mg/kg/day; assay type: ADME, organism-based; settings: 168 h; in short: as §1
Mus musculus [19] = assay: In vivo study of Plasmodium berghei in mice (Mus musculus) was determined by number of dead mice (Mus musculus) after 14 days post infection at the dose of 8 mg/kg/day; assay type: ADME, organism-based; settings: 336 h; in short: as §1
Mus musculus [20] = assay: In vivo study of Plasmodium berghei in mice (Mus musculus) was determined by number of dead mice (Mus musculus) after 12 days post infection at the dose of 32 mg/kg/day; assay type: ADME, organism-based; settings: 288 h; in short: as §1
Mus musculus [21] = assay: In vivo study of Plasmodium berghei in mice (Mus musculus) was determined by number of dead mice (Mus musculus) after 18 days post infection at the dose of 32 mg/kg/day; assay type: ADME, organism-based; settings: 432 h; in short: as §1
Mus musculus [22] = assay: In vivo study of Plasmodium berghei in mice (Mus musculus) was determined by number of dead mice (Mus musculus) after 16 days post infection at the dose of 8 mg/kg/day; assay type: ADME, organism-based; settings: 384 h; in short: as §1
Mus musculus [23] = assay: Number of mice alive 60 days after infection at the dose of 0 mg/kg/day among the 7 mice tested; assay type: functional; in short: as §1
Mus musculus [24] = assay: In vivo study of Plasmodium berghei in mice (Mus musculus) was determined by number of dead mice (Mus musculus) after 17 days post infection at the dose of 128 mg/kg/day; assay type: ADME, organism-based; settings: 408 h; in short: as §1
Mus musculus [25] = assay: In vivo study of Plasmodium berghei in mice (Mus musculus) was determined by number of dead mice (Mus musculus) after 19 days post infection at the dose of 32 mg/kg/day; assay type: ADME, organism-based; settings: 456 h; in short: as §1
Mus musculus [26] = assay: In vivo study of Plasmodium berghei in mice (Mus musculus) was determined by number of dead mice (Mus musculus) after 13 days post infection at the dose of 8 mg/kg/day; assay type: ADME, organism-based; settings: 312 h; in short: as §1
Mus musculus [27] = assay: Number of mice alive 60 days after infection at the dose of 32 mg/kg/day among the 7 mice tested; assay type: functional; in short: as §1
Mus musculus [28] = assay: In vivo study of control in mice was determined by no. of dead mice after 10 days post infection at the dose of 0 mg/kg/day; assay type: ADME, organism-based; settings: 240 h; in short: as §1
Mus musculus [29] = assay: Number of mice alive 60 days after infection at the dose of 8 mg/kg/day among the 5 mice tested; assay type: functional; in short: as §1
Mus musculus [30] = assay: Number of mice alive 60 days after infection at the dose of 32 mg/kg/day among the 5 mice tested; assay type: functional; in short: as §1
Mus musculus [31] = assay: In vivo study of compound in mice was determined by no. of dead mice after 15 days post infection at the dose of 8 mg/kg/day; assay type: ADME, organism-based; settings: 360 h; in short: as §1
Mus musculus [32] = assay: In vivo study of compound in mice was determined by no. of dead mice after 19 days post infection at the dose of 8 mg/kg/day; assay type: ADME, organism-based; settings: 456 h; in short: as §1
Mus musculus [33] = assay: In vivo study of compound in mice was determined by no. of dead mice after 16 days post infection at the dose of 8 mg/kg/day; assay type: ADME, organism-based; settings: 384 h; in short: as §1
Mus musculus [34] = assay: In vivo study of compound in mice was determined by no. of dead mice after 26 days post infection at the dose of 8 mg/kg/day; assay type: ADME, organism-based; settings: 624 h; in short: as §1
Mus musculus [35] = assay: In vivo study of Plasmodium berghei in mice (Mus musculus) was determined by number of dead mice (Mus musculus) after 20 days post infection at the dose of 8 mg/kg/day; assay type: ADME, organism-based; settings: 480 h; in short: as §1
Mus musculus [36] = assay: Number of mice alive 60 days after infection at the dose of 128 mg/kg/day among the 5 mice tested; assay type: functional; in short: as §1

## CCOC1O[C@@H]2O[C@@]3(C)CC[C@H]4[C@H](C)CCC([C@H]1C)[C@@]24OO3 (some centres not stated)
Mus musculus [1]
  No. of mice alive: 7
Mus musculus [2]
  No. of dead mice: 1
Mus musculus [3]
  No. of mice alive: 7
Mus musculus [4]
  No. of dead mice: 1
Mus musculus [5]
  No. of dead mice: 1
Mus musculus [6]
  No. of dead mice: 1
Mus musculus [7]
  No. of dead mice: 2
Mus musculus [8]
  No. of mice alive: 6
Mus musculus [9]
  No. of mice alive: 0
Mus musculus [10]
  No. of dead mice: 1
Mus musculus [11]
  No. of dead mice: 1

## C[C@@H]1CCC2[C@@H](C)C(=O)N(Cc3ccccn3)[C@@H]3O[C@@]4(C)CC[C@@H]1[C@@]23OO4 (some centres not stated)
Plasmodium falciparum
  Relative activity: 22

## C=CCN1C(=O)[C@H](C)C2CC[C@@H](C)[C@@H]3CC[C@@]4(C)OO[C@@]23[C@H]1O4 (some centres not stated)
Plasmodium falciparum
  Relative activity: 0.8

## CO[C@@]1(C)CC[C@@H]2C3C(CC[C@H]2C)[C@@H](C)C(=O)N(CC(C)(C)C)[C@@H]3O1 (some centres not stated)
Plasmodium falciparum
  Relative activity: 0.001

## CO[C@@]1(C)CC[C@@H]2C3C(CC[C@H]2C)[C@@H](C)C(=O)N(Cc2ccccn2)[C@@H]3O1 (some centres not stated)
Plasmodium falciparum
  Relative activity: 0.008

## C[C@@H]1CCC2[C@@H](C)C(=O)N(Cc3ccco3)[C@@H]3O[C@@]4(C)CC[C@@H]1[C@@]23OO4 (some centres not stated)
Plasmodium falciparum
  Relative activity: 1

## CO[C@@]1(C)CC[C@@H]2C3C(CC[C@H]2C)[C@@H](C)C(=O)N[C@@H]3O1 (some centres not stated)
Plasmodium falciparum
  Relative activity: 0.01

## C[C@@H]1CC[C@H]2[C@@H](C)C(=O)O[C@@H]3O[C@@]4(C)CC[C@@H]1[C@]32OO4 [ARTEMISININ]
Mus musculus [12]
  No. of mice alive: 0
Mus musculus [13]
  No. of dead mice: 1
Mus musculus [14]
  No. of dead mice: 1
Mus musculus [15]
  No. of dead mice: 2
Mus musculus [16]
  No. of mice alive: 6
Mus musculus [17]
  No. of dead mice: 1
Mus musculus [18]
  No. of dead mice: 3
Mus musculus [19]
  No. of dead mice: 2
Mus musculus [20]
  No. of dead mice: 1
Mus musculus [21]
  No. of dead mice: 1
Mus musculus [22]
  No. of dead mice: 2
Mus musculus [23]
  No. of mice alive: 0
Mus musculus [24]
  No. of dead mice: 1
Mus musculus [25]
  No. of dead mice: 1
Mus musculus [26]
  No. of dead mice: 1
Mus musculus [27]
  No. of mice alive: 2
Mus musculus [28]
  No. of dead mice: 1

## C[C@@H]1CCC2[C@@H](C)C(=O)N[C@@H]3O[C@@]4(C)CC[C@@H]1[C@@]23OO4 (some centres not stated)
Plasmodium falciparum
  Relative activity: 1

## C[C@@H]1CCC2[C@@H](C)C(=O)N(C)[C@@H]3O[C@@]4(C)CC[C@@H]1[C@@]23OO4 (some centres not stated)
Plasmodium falciparum
  Relative activity: 2.6

## C[C@@H]1CCC2[C@@H](C)C(=O)N(CC=O)[C@@H]3O[C@@]4(C)CC[C@@H]1[C@@]23OO4 (some centres not stated)
Mus musculus [29]
  No. of mice alive: 0
Mus musculus [30]
  No. of mice alive: 5
Mus musculus [31]
  No. of dead mice: 1
Mus musculus [32]
  No. of dead mice: 1
Mus musculus [33]
  No. of dead mice: 1
Mus musculus [34]
  No. of dead mice: 1
Mus musculus [35]
  No. of dead mice: 1
Plasmodium falciparum
  Relative activity: 26
Mus musculus [36]
  No. of mice alive: 5

## C[C@@H]1CCC2[C@@H](C)C(=O)N(Cc3cccs3)[C@@H]3O[C@@]4(C)CC[C@@H]1[C@@]23OO4 (some centres not stated)
Plasmodium falciparum
  Relative activity: 1.1

## C[C@@H]1CCC2[C@@H](C)C(=O)N(CC(C)(C)C)[C@@H]3O[C@@]4(C)CC[C@@H]1[C@@]23OO4 (some centres not stated)
Plasmodium falciparum
  Relative activity: 9
